Assay results published in ChEMBL document CHEMBL1130136, “Novel biological response modifiers: phthalimides with tumor necrosis factor-alpha production-regulating activity” (J Med Chem, 1997).
≈ marks a conversion by molar mass, not a printed value.

Assays:
HL-60 [1] = assay: Tumor necrosis factor-alpha production in human leukemia cell line (HL-60) stimulated with 10 nM 12-O-tetradecanoylphorbol 13-acetate (TPA) at 30 uMolar.; assay type: functional
Summary of the method: (§1)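 HL-60 cells at 5 × 10⁵/mL in RPMI1640 + 10% FBS were co-treated with 30 μM test compound and either 10 nM TPA or 50 nM OA for 16 h at 37 °C. Culture-medium TNF-α was measured by ELISA and expressed as % of inducer-alone control. Cell counts were taken at harvest. Assays were run in duplicate or triplicate (mean taken), at least three times.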

HL-60 [2] = assay: Tumor necrosis factor-alpha production in human leukemia cell line (HL-60) stimulated with 50 nM okadaic acid (OA), at 30 uMolar.; assay type: functional; summary of the method: as §1
WI-38 [3] = assay: The cytotoxicity of the compounds assessed using human embryonic lung fibroblast WI-38 cells at (97 micro M); assay type: functional, cell-based
Summary of the method: (§2)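 WI-38 human embryonic lung fibroblasts (5 × 10³ cells/well) in RPMI1640 + 10% FCS were exposed to graded concentrations of compound for 48 h at 37 °C. Viability was read by WST-1 with 1-methoxy PMS (2 h, 37 °C; absorbance at 450 nm). IC50 was reported in μg/mL, with the μM equivalent in parentheses.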

WI-38 [4] = assay: The cytotoxicity of the compounds assessed using human embryonic lung fibroblast WI-38 cells at (264 micro M); assay type: functional, cell-based; summary of the method: as §2
HL-60 [5] = assay: Amount of tumor necrosis factor-alpha produced by human leukemia cell line (HL-60) stimulated with 10 nM12-O-tetradecanoylphorbol 13-acetate (TPA) at 0.3 uM, measured by ELISA; assay type: functional
Summary of the method: (§3)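 HL-60 cells (2.5 × 10⁵ in 0.5 mL, i.e. 5 × 10⁵/mL), growing exponentially in RPMI1640 + 10% FBS, were exposed to 10 nM TPA or 50 nM OA together with 0.3 μM test compound for 16 h at 37 °C. Secreted TNF-α was quantified by ELISA and expressed as % of inducer-alone production. Each run was done in duplicate or triplicate (mean taken) and repeated at least three times.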

HL-60 [6] = assay: Inhibition of 50 nM okadaic acid induced tumor necrosis factor-alpha production in human leukemia cell line (HL-60) by 0.3 uM.; assay type: functional; summary of the method: as §3
WI-38 [7] = assay: The cytotoxicity of the compounds assessed using human embryonic lung fibroblast WI-38 cells at (83 micro M); assay type: functional, cell-based; summary of the method: as §2
WI-38 [8] = assay: The cytotoxicity of the compounds assessed using human embryonic lung fibroblast WI-38 cells at (87 micro M); assay type: functional, cell-based; summary of the method: as §2
WI-38 [9] = assay: The cytotoxicity assessed using human embryonic lung fibroblast WI-38 cells.; assay type: functional, cell-based; summary of the method: as §2
HL-60 [10] = assay: Amount of tumor necrosis factor-alpha produced by human leukemia cell line (HL-60) stimulated with 10 nM12-O-tetradecanoylphorbol 13-acetate (TPA) at 0.3 uM, measured by ELISA.; assay type: functional; summary of the method: as §3
WI-38 [11] = assay: The cytotoxicity of the compounds assessed using human embryonic lung fibroblast WI-38 cells at (53 micro M); assay type: functional, cell-based; summary of the method: as §2

SMILES	Amount of TNF-alpha (HL-60 [1])	Amount of TNF-alpha (HL-60 [2])	Amount of TNF-alpha (HL-60 [6])	further results
Cc1cccc(C(C)C)c1N1C(=O)c2ccccc2C1=O	234%	33%	–	IC50 (WI-38 [3]): 28.1 µg/mL (≈ 101 µM)
CC(C)c1cccc(C(C)C)c1N1C(=O)c2cccc([N+](=O)[O-])c2C1=O	792%	54%	–	IC50 (WI-38 [4]): 93.1 µg/mL (≈ 264 µM)
C[C@@H](c1ccccc1)N1C(=O)c2c(F)c(F)c(F)c(F)c2C1=O	–	–	70%	Amount of TNF-alpha (HL-60 [5]): 143%; IC50 (WI-38 [7]): 26.8 µg/mL (≈ 82.9 µM)
O=C1c2c(F)c(F)c(F)c(F)c2C(=O)N1[C@@H]1CCc2ccccc21	–	–	43%	Amount of TNF-alpha (HL-60 [5]): 233%; IC50 (WI-38 [8]): 30.3 µg/mL (≈ 90.4 µM)
O=C1CCC(N2C(=O)c3ccccc3C2=O)C(=O)N1 (stereo not given) [THALIDOMIDE]	135%	58%	–	IC50 (WI-38 [9]): > 100 µg/mL
CC(=O)Nc1ccc([C@H](C)N2C(=O)c3c(F)c(F)c(F)c(F)c3C2=O)cc1	–	–	80%	Amount of TNF-alpha (HL-60 [10]): 268%
CC(C)c1cccc(C(C)C)c1N1C(=O)c2ccc(N)cc2C1=O	242%	28%	–	IC50 (WI-38 [11]): 17.4 µg/mL (≈ 54 µM)
